Like-named read-outs stand apart in the source and are kept apart here.
Experiments:
[1] = system: mouse hippocampal slices (CA1 fEPSP); assay: mGluR-dependent LTD; type: cell-based; conditions: DHPG 100 μM, 5 min
GSK3β [2] = conditions: cited from earlier work; for EC50: read-out: cellular EC50 against GSK3β, HEK293 cells
[3] = system: T668 of amyloid precursor protein (APP); assay: Western blot of APP phosphorylation in dorsal hippocampus after in vivo dosing; design: species or system mouse; conditions: Fmr1^−/y mice, five days
[4] = system: mouse hippocampal slices (CA1 fEPSP); assay: NMDAR-dependent LTD and synaptic transmission in hippocampal slices; type: cell-based; conditions: for NMDAR-dependent LTD, acute application: wild-type hippocampal slices, 10 μM, LFS 900 pulses at 3 Hz
GSK3β [5] = conditions: cited from earlier work; for IC50: read-out: biochemical IC50 against GSK3β, reported values
[6] = plasma, CSF and brain pharmacokinetics in C57BL/6 mice; type: in vivo, mouse; conditions: 30 mg/kg ip; for brain entry after in vivo dosing: confirmed by hippocampal APP phosphorylation and LTD
Method in brief: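 Male C57BL/6 mice received a single 30 mg/kg ip dose. Blood was taken into K2-EDTA from three mice per time point, and plasma was stored below −70°C. CSF and brain were sampled at 0.08, 0.5, 1, 2, 4, 8 and 24 h. Brains were rinsed in PBS pH 7.4 and homogenised in ice-cold PBS to three times brain weight before analysis.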

wild-type mice = assay: MK-801–induced hyperlocomotion; type: in vivo, mouse; conditions: MK-801 0.3 mg/kg
β-catenin = assay: Western blot of β-catenin in SH-SY5Y cultured cells; type: cell-based; conditions: 10 μM, 24 hours
[7] = system: CRMP2 phosphorylation (p-CRMP2); assay: Western blot of CRMP2 phosphorylation in SH-SY5Y cultured cells; type: cell-based; conditions: 10 μM
mouse hippocampal slices = assay: metabolic labeling of protein synthesis in hippocampal slices; type: cell-based
Method in brief: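 Hippocampal slices (500 μm) came from male P28–P32 Fmr1−/y and WT littermates and were kept in oxygenated aCSF at 32.5°C. Compound was applied at 10 μM. Slices were labelled with [35S]Met/Cys for 30 min, then proteins were TCA-precipitated and counted by scintillation. Counts per minute per μg protein were normalised to the labelling aCSF and expressed as percent WT. Analysis was two-way ANOVA for genotype × treatment.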

[8] = system: layer 5 of the visual cortex slices; assay: evoked and spontaneous spiking in visual cortex slices; type: cell-based, mouse; conditions: 10 μM
Method in brief: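 Visual cortex slices (350 μm) came from P16–P21 male WT and Fmr1−/y mice, cut in ice-cold sucrose solution. Recovery was 30 min at 32°C, then 2.5 h at room temperature in modified aCSF. White matter was stimulated with 0.2 ms pulses every 30 s at 35–80 μA, with extracellular recording in layer 5. Recording ran 30 min in vehicle (60 trials), then 30 min with 10 μM compound from 50 mM DMSO stock. Analysis was two-way repeated-measures ANOVA with Bonferroni post hoc.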

Fmr1^−/y mice [9] = conditions: 30 mg/kg ip chronic, over 48 hours
Fmr1^−/y mice [10] = assay: audiogenic seizure; type: in vivo, mouse; conditions: for AGS incidence, chronic dosing: 30 mg/kg ip daily for five days
Method in brief: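 Male Fmr1−/y mice were housed on static racks to avoid auditory desensitisation. Doses were 30 mg/kg ip in 10% DMSO/45% PEG 400/45% saline. Acute: one injection 1–2 h before alarm exposure in a separate room. Chronic: four daily injections plus a fifth 1–2 h before testing. The mGluR5 antagonist comparator was given as three doses every 48 h. Incidence was compared by two-tailed Fisher's exact test.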

GSK3α [11] = conditions: read-out: cellular EC50 against GSK3α; HEK293 cells; cited from earlier work
GSK3α [12] = conditions: read-out: biochemical IC50 against GSK3α; reported values; cited from earlier work
T514 of CRMP2 = assay: Western blot of CRMP2 phosphorylation in dorsal hippocampus after in vivo dosing; design: species or system mouse; conditions: Fmr1^−/y mice, five days dosing
GSK3 = conditions: lithium treatment in patients with bipolar disorder; cited from earlier work
[13] = system: mouse hippocampal slices (CA1 fEPSP); conditions: previous studies; cited from earlier work
Fmr1^−/y mice [14] = conditions: chronic dietary treatment; cited from earlier work
Fmr1^−/y mice [15] = conditions: cited from earlier work
[16] = Fmr1^−/y hippocampal slices, 10 μM
[17] = Fmr1^−/y visual cortical slices
[18] = wild-type visual cortical slices
[19] = Fmr1^−/y mice, 30 mg/kg ip, 1 hour before stimulus

SMILES: CC[C@]1(c2ccccc2)C2=CNNC2=NC2=C1C(=O)CC(C)(C)C2 [BRD0705, (S)-4-ethyl-7,7-dimethyl-4-phenyl-1,2,4,6,7,8-hexahydro-5H-pyrazolo[3,4-b]quinolin-5-one]
- mGluR-dependent LTD ([1]; Fmr1^−/y hippocampal slices): blocked induction of LTD
- mGluR-dependent LTD ([1]; wild-type hippocampal slices): blocked induction of LTD
- APP phosphorylation (T668) in dorsal hippocampus ([3]; 30 mg/kg ip QD): reduced APP phosphorylation
- NMDAR-dependent LTD, acute application [4]: blocked low-frequency stimulation–induced LTD
- synaptic transmission ([4]; wild-type mice): no effect
- brain entry after in vivo dosing [6]: successfully entered the brain
- effect of pretreatment on MK-801–induced hyperlocomotion (wild-type mice; 30 mg/kg ip): had no effect on the behavioral response to MK-801
- effect on β-catenin (β-catenin): no effect on β-catenin
- CRMP2 phosphorylation (p-CRMP2) [7]: decrease of CRMP2 phosphorylation
- basal protein synthesis (mouse hippocampal slices; [16]): reduced elevated protein synthesis
- CDPPB (mGluR5)-stimulated protein synthesis (mouse hippocampal slices; wild-type hippocampal slices, 10 μM, CDPPB 10 μM): blocked the elevation in protein synthesis
- basal protein synthesis (mouse hippocampal slices; wild-type mice): no effect on basal protein synthesis
- number of evoked action potentials [8, 17]: significantly reduced the number of action potentials
- number of spontaneous action potentials [8, 17]: significantly reduced the number of spontaneous action potentials
- number of evoked action potentials [8, 18]: had no effect on WT visual cortical slices
- inhibitory avoidance memory acquisition and extinction (Fmr1^−/y mice [9]): exhibited normal memory acquisition and extinction
- AGS incidence, chronic dosing (Fmr1^−/y mice [10]; Fmr1^−/y mice): no apparent loss of efficacy
- AGS incidence, acute dosing (Fmr1^−/y mice [10]; [19]): significant reduction in seizure incidence
- AGS incidence, acute dosing (Fmr1^−/y mice [10]; wild-type mice, 30 mg/kg ip): had no effect on seizure incidence

SMILES: CC(C)(C)CC1=C2C(=NC3=C(C(=O)CC(C)(C)C3)[C@@]2(C)c2ccccc2)NN1 [BRD3731, (S)-4,7,7-trimethyl-3-neopentyl-4-phenyl-1,2,4,6,7,8-hexahydro-5H-pyrazolo[3,4-b]quinolin-5-one]
- mGluR-dependent LTD ([1]; Fmr1^−/y hippocampal slices): but not BRD3731, blocked induction of LTD
- mGluR-dependent LTD ([1]; wild-type hippocampal slices): but not BRD3731, blocked induction of LTD
- EC50 (GSK3β [2]): 3300 nM
- APP phosphorylation (T668) in dorsal hippocampus ([3]; 30 mg/kg ip QD): reduced APP phosphorylation
- NMDAR-dependent LTD ex vivo after chronic dosing in vivo ([4]; 30 mg/kg ip daily for five days, slices 1 hour after last injection): inhibited NMDAR-dependent LTD
- NMDAR-dependent LTD, acute application [4]: strongly inhibited LTD
- selectivity for GSK3β (GSK3β [5]; purified enzymes): about 10 fold
- IC50 (GSK3β [5]): 15 nM
- time of peak brain concentration after injection [6]: 60 min
- brain entry after in vivo dosing [6]: successfully entered the brain
- effect on β-catenin (β-catenin): no effect on β-catenin
- CRMP2 phosphorylation (p-CRMP2) [7]: decrease of CRMP2 phosphorylation
- basal protein synthesis (mouse hippocampal slices; [16]): had no effect
- number of evoked action potentials [8, 17]: did not alter activity
- number of spontaneous action potentials [8, 17]: does not reduce spontaneous hyperactivity
- number of evoked action potentials [8, 18]: did not alter activity
- EC50 (GSK3α [11]): > 20000 nM
- AGS incidence, chronic dosing (Fmr1^−/y mice [10]; Fmr1^−/y mice): has no effect on AGS incidence
- AGS incidence, acute dosing (Fmr1^−/y mice [10]; [19]): no significant reduction in seizure activity
- AGS incidence, acute dosing (Fmr1^−/y mice [10]; wild-type mice, 30 mg/kg ip): did not affect seizure incidence
- IC50 (GSK3α [12]): 215 nM

SMILES: CC1(C)CC(=O)C2=C(C1)N=C1NNC(C3CC3)=C1[C@]2(C)c1ccccc1 [BRD0320, (S)-3-cyclopropyl-4,7,7-trimethyl-4-phenyl-1,2,4,6,7,8-hexahydro-5H-pyrazolo[3,4-b]quinolin-5-one]
- effect on β-catenin (β-catenin): increase in β-catenin
- AGS incidence, acute dosing (Fmr1^−/y mice [10]; [19]): ameliorates AGS incidence

SMILES: N#Cc1cccc(C(=O)Nc2cc(-c3ccccc3)nn2-c2ccccc2)c1 [CDPPB, 3-cyano-N-(1,3-diphenyl-1H-pyrazol-5-yl) benzamide, reference compound]
- protein synthesis on mGluR5 stimulation (mouse hippocampal slices; wild-type hippocampal slices, 10 μM, versus vehicle): significantly increased protein synthesis

SMILES: Cc1nc(C#Cc2cccnc2)cs1 [MTEP, 3-[(2-methyl-1,3-thiazol-4-yl)ethynyl]-pyridine, reference compound]
- effect of pretreatment on MK-801–induced hyperlocomotion (wild-type mice; 10 mg/kg ip): potentiated MK-801–induced hyperlocomotion

SMILES: [Cl-].[Li+] [lithium, lithium chloride]
- phosphorylation of T514 of CRMP2 in hippocampus in vivo (T514 of CRMP2): not changed
- inhibition of total GSK3 protein (GSK3): < 75%
- APP phosphorylation (T668) in dorsal hippocampus ([3]; 60 mg/kg ip twice daily): reduced APP phosphorylation
- NMDAR-dependent LTD [13]: reliably inhibit LTD
- rates of cerebral protein synthesis (Fmr1^−/y mice [14]): reduces elevated rates of cerebral protein synthesis
- AGS protection (Fmr1^−/y mice [15]): protect Fmr1^−/y mice from AGS
- AGS, daily injections over 5 days (Fmr1^−/y mice [15]): effectively reduce AGS

SMILES: Cc1cccc(C#Cc2ccccc2)n1 [MPEP]
- suppression of AGS after chronic dosing (tolerance) (Fmr1^−/y mice [15]): greatly reduced after chronic dosing

SMILES: Cc1nc(C#Cc2ccnc(Cl)c2)c(C)n1-c1ccc(OC(F)(F)F)cc1 [CTEP, 2-chloro-4-((2,5-dimethyl-1-(4-(trifluoromethoxy)phenyl)-1H-imidazol-4-yl)ethynyl) pyridine, reference compound]
- AGS incidence, acute dosing (Fmr1^−/y mice [10]; Fmr1^−/y mice, 2 mg/kg ip): significantly reduced the incidence of AGS
- AGS protection after chronic dosing (Fmr1^−/y mice [10]; Fmr1^−/y mice, three consecutive doses over 5 days, 2 mg/kg ip): protection was completely lost

SMILES: O=C1NC(=O)C(c2ccccc2[N+](=O)[O-])=C1Nc1ccc(O)c(Cl)c1 [SB415286]
- NMDAR-dependent LTD [13]: reliably inhibit LTD

SMILES: O=C1Cc2c([nH]c3ccc(Br)cc23)-c2ccccc2N1 [kenpaullone]
- NMDAR-dependent LTD [13]: reliably inhibit LTD

SMILES: Cc1c[nH]c(-c2cnc(NCCNc3ccc(C#N)cn3)nc2-c2ccc(Cl)cc2Cl)n1 [CHIR99021]
- NMDAR-dependent LTD [13]: reliably inhibit LTD
